In ChEMBL document CHEMBL1147788, “Design, synthesis, and preliminary biological evaluation of 2,3-dihydro-3-hydroxymethyl-1,4-benzoxazine derivatives” (2006):
The source made the active and inactive calls. No cut-off for these calls is given here.

Experiments:
HUVEC [1] = assay: Induction of HUVEC cell line apoptosis at 50 uM; format: functional, cell-based; conditions: Homo sapiens
Method in brief: (§1)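 HUVECs in MCDB131 with 10% fetal calf serum and […] bFGF, passages 10–20. Apoptosis induced by growth-factor deprivation. Cells cultured with or without compound at 25–200 µM for 24 and 48 h. Means ± SE of three independent experiments versus control.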

HUVEC [2] = assay: Induction of HUVEC cell line apoptosis at 200 uM; format: functional, cell-based; conditions: Homo sapiens; method in brief: as §1
HUVEC [3] = assay: Induction of HUVEC cell line apoptosis at 25 uM; format: functional, cell-based; conditions: Homo sapiens; method in brief: as §1
HUVEC [4] = assay: Induction of HUVEC cell line apoptosis at 100 uM; format: functional, cell-based; conditions: Homo sapiens; method in brief: as §1
A549 [5] = assay: Antiproliferative activity against human A549 cell line by MTT assay; format: functional, cell-based
Method in brief: (§2)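 A549 cells grown in medium with or without compound at 50–400 µM for 24 and 48 h; viability read by MTT assay and expressed as percent of vehicle (DMSO) control. Means ± SE of three independent experiments; significance tested against control.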

HUVEC [6] = assay: Inhibition of HUVEC cell line apoptosis at 50 uM; format: functional, cell-based; conditions: Homo sapiens; method in brief: as §1
HUVEC [7] = assay: Inhibition of HUVEC cell line apoptosis at 200 uM; format: functional, cell-based; conditions: Homo sapiens; method in brief: as §1
HUVEC [8] = assay: Inhibition of HUVEC cell line apoptosis at 100 uM; format: functional, cell-based; conditions: Homo sapiens; method in brief: as §1
A549 [9] = assay: Antiproliferative activity against human A549 cell line at 400 uM after 48 hrs by MTT assay; format: functional, cell-based; method in brief: as §2
A549 [10] = assay: Antiproliferative activity against human A549 cell line at 200 uM after 48 hrs by MTT assay; format: functional, cell-based; method in brief: as §2
A549 [11] = assay: Decrease in viability of human A549 cell line at 400 uM after 48 hrs relative to control by MTT assay; format: functional; method in brief: as §2
A549 [12] = assay: Decrease in viability of human A549 cell line at 400 uM after 24 hrs relative to control by MTT assay; format: functional; method in brief: as §2
A549 [13] = assay: Decrease in viability of human A549 cell line at 200 uM after 48 hrs relative to control by MTT assay; format: functional; method in brief: as §2
A549 [14] = assay: Decrease in viability of human A549 cell line at 200 uM after 24 hrs relative to control by MTT assay; format: functional, cell-based; method in brief: as §2
A549 [15] = assay: Antiproliferative activity against human A549 cell line at 400 uM after 24 hrs by MTT assay; format: functional, cell-based; method in brief: as §2
A549 [16] = assay: Decrease in viability of human A549 cell line at 50 uM after 48 hrs relative to control by MTT assay; format: functional, cell-based; method in brief: as §2

Row | SMILES | Activity (HUVEC [1]) | Activity (HUVEC [2]) | Activity (HUVEC [3]) | Activity (HUVEC [4]) | Activity (A549 [5]) | Activity (HUVEC [6]) | Activity (HUVEC [7]) | Activity (HUVEC [8]) | Activity (A549 [9]) | Activity (A549 [10]) | Activity (A549 [11]) [%] | Activity (A549 [12]) [%] | Activity (A549 [13]) | Activity (A549 [14]) | Activity (A549 [15]) | Activity (A549 [16])
1 | Cc1ccc2c(c1)NC(CO)CO2 (stereo unspecified) | Active | Active | Active | Active | inactive |  |  |  |  |  |  |  |  |  |  | 
2 | Nc1ccc2c(c1)NC(CO)CO2 (stereo unspecified) |  |  |  |  | inactive | Active | Active | Active |  |  |  |  |  |  |  | 
3 | OCC1COc2ccc(Cl)cc2N1 (stereo unspecified) | Active | Active | Active | Active |  |  |  |  | Active | Active |  |  |  |  |  | 
4 | OCC1COc2ccccc2N1 (stereo unspecified) | Active | Active | Active | Active | inactive |  |  |  |  |  |  |  |  |  |  | 
5 | OCC1COc2c(Cl)cccc2N1 (stereo unspecified) | Active | Active | Active | Active | inactive |  |  |  |  |  |  |  |  |  |  | 
6 | CC(C)(C)c1ccc2c(c1)NC(CO)CO2 (stereo unspecified) | Active | Active | Active | Active |  |  |  |  |  |  | 59.5 | 77.8 | 72.6% |  |  | 
7 | OCC1COc2c(Cl)cc(Cl)cc2N1 (stereo unspecified) | Active | Active | Active | Active |  |  |  |  | Active |  |  |  | Active | Active | Active | Active
